Measurements published in paper PMC10166105 (International Journal of Nanomedicine, 2023).

What was measured:
[1] = property table of leuprolide acetate; no matrix and reference not given; cited from earlier work
PC3 spheroids = experiment: Anti-tumor response in 3D spheroid culture model; assay type: cell-based, human; settings: PC3 3D spheroids, 50 μM, 7 days, n = 3
Procedure, shortened: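 PC3 cells were suspended at 2000 cells/mL in 10% FBS-RPMI 1640 with 1% (v/v) Matrigel, plated in ultra-low-attachment wells, centrifuged at 1500 rpm for 10 min and grown at 37 °C, 5% CO2. After 4 days of spheroid formation, test compound was added once at final 50 μM in 2.5% FBS-RPMI. Spheroid area was imaged over 7 days and expressed as fold of day-0 area. n = 3.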

[2] = property table of leuprolide acetate; no reference given; cited from earlier work
PC3 cells = experiment: Cell proliferation assay in 2D monolayer culture; assay type: cell-based, human
Procedure, shortened: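 PC3 cells were grown in RPMI 1640 with 10% FBS and antibiotics, seeded at 1×10^4 cells/well, attached for 24 h, then dosed in 2.5% FBS-RPMI 1640. Single doses of 50, 100 and 200 μM were read at 72 h; daily 50 μM dosing ran for 4 days. Readout was WST-1 for 1 h with absorbance at 450 nm, versus untreated cells, plus live/dead imaging. n = 3, one-way ANOVA.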

[3] = pH 7.4

Compound: CCNC(=O)[C@@H]1CCCN1C(=O)[C@H](CCCNC(=N)N)NC(=O)[C@H](CC(C)C)NC(=O)[C@@H](CC(C)C)NC(=O)[C@H](Cc1ccc(O)cc1)NC(=O)[C@H](CO)NC(=O)[C@H](Cc1c[nH]c2ccccc12)NC(=O)[C@H](Cc1c[nH]cn1)NC(=O)[C@@H]1CCC(=O)N1 [LEU, Leuprolide]
- Half-life [1]: 3 h
- Spheroid growth (spheroid area/volume), one-time treatment (PC3 spheroids): expansion of spheroid volume
- Physiological charge [2]: +1
- Anti-proliferative effect (% of control) (PC3 cells; PC3, treatment repeated daily at 50 µM for 4 days, WST-1, n = 3): 8.9%

Compound: CCCCCCCCCCCCCCCCCC(=O)O [SA, stearic acid]
- Cell survival / cell growth after one-time treatment (PC3 cells; PC3, one-time treatment, 50, 100, 200 μM, 72 h incubation, WST-1): significantly inhibited cell growth

Compound: Leuprolide–lauric acid nanoparticle [LLN]
- Change of particle size, short-time stability in PBS [3]: slight increase in the particle size

Compound: Leuprolide–palmitic acid nanoparticle [LPN]
- Change of particle size, short-time stability in PBS [3]: no significant difference

Compound: Leuprolide–stearic acid nanoparticle [LSN]
- Change of particle size, short-time stability in PBS [3]: no significant difference
